Reference: PMC5848258 (Clinical Infectious Diseases: An Official Publication of …, 2017)
Marks after values point to notes of the source that are not given here.

Experiments:
[1] = cited from earlier work
[2] = test system: HIV-1 subtype B; experiment: Change in plasma HIV-1 RNA, GSK3532795 monotherapy for 10 days; type: in vivo, human
How it was run: (§1)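 HIV-1-infected adults aged 18–55 with plasma HIV-1 RNA ≥5000 copies/mL and CD4+ count ≥200 cells/µL, PI- and MI-naive, were randomized 4:1 to test compound or placebo, double-blind. Dosing was once daily by oral suspension after a ≥10-hour fast for 10 days: part A subtype B, 5–120 mg; part C subtype C, 40 or 120 mg. Plasma HIV-1 RNA was measured by real-time PCR at screening and on days 1–14, 17, 19 and 24–26.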

[3] = test system: HIV-1 subtype C; experiment: as above; type: in vivo, human; settings: for Median of the maximum change from baseline in HIV-1 RNA / Median decline (baseline to day 11) in HIV-1 RNA: Part C
How it was run: as §1

[4] = Plasma pharmacokinetics of GSK3532795, part A; type: in vivo; settings: human, oral
How it was run: (§2)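 The test compound was given as monotherapy by oral suspension after a ≥10-hour fast, once daily for 10 days (part A subtype B, 5–120 mg; part C subtype C, 40 or 120 mg). Serial blood samples were taken on days 1 and 10, with troughs on days 2, 4, 6 and 8. Plasma levels were measured by validated LC/MS and analysed noncompartmentally. Dose proportionality was assessed with a power model on log exposure versus log dose.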

[5] = Plasma pharmacokinetics of GSK3532795, part B; type: in vivo, human; settings: for AUC increase compared with the same dose given as monotherapy: fed vs fasted monotherapy; for AUC / concentration at 24 h / Cmax / Tmax: human, plasma, oral; for AUC: AUCtau (%CV); for concentration at 24 h: C24 (%CV); for Cmax: Cmax (%CV); for Tmax: median (min–max)
How it was run: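 Male subtype B-infected subjects took the test compound (40 or 80 mg) once daily with atazanavir 400 mg, or with atazanavir/ritonavir 300 mg/100 mg. Dosing was open-label, as an oral suspension with breakfast, for 28 days. Serial samples were taken on days 1 and 10, with troughs on days 2, 4, 6 and 8. Plasma levels were measured by validated LC/MS and analysed noncompartmentally.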

[6] = Plasma pharmacokinetics of GSK3532795, part C; type: in vivo, human; settings: for AUC / Cmax / Tmax: human, plasma, oral
How it was run: as §2

[7] = Safety assessments; type: in vivo, human; settings: for Any AE / Deaths / Discontinuations due to AE(s) / Grade 3–4 related AEs / Laboratory abnormalities (grade 3–4) / Serious AEs: Parts A/C
How it was run: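 Over the 10-day once-daily oral monotherapy (test compound or placebo, double-blind, fasted) and follow-up, staff recorded vital signs, physical examination, laboratory measurements, ECG and adverse events. Adverse events were coded with MedDRA version 17.1. Investigators graded their severity and their relationship to study drug.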

[8] = test system: HIV-1 subtype B; experiment: Exposure–response relationship; type: in vivo, human; settings: Part A
How it was run: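 Part A subjects received the test compound orally, fasted, once daily for 10 days. Plasma concentration at 24 hours on day 10 was measured by validated LC/MS. It was related to the maximum change from baseline in log10 HIV-1 RNA with a 3-parameter […] Emax model, Y = E0 + Emax*C/(EC50 + C).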

[9] = Solubility in aqueous media; type: physicochemical
[10] = healthy subjects; ref Bristol-Myers Squibb, data on file; cited from earlier work
[11] = test system: HIV-1; settings: cited from earlier work
[12] = test system: HIV-1 Gag; settings: in vitro, compared with BVM; cited from earlier work
[13] = Part B, fed, 40 mg + ATV 300 mg + RTV 100 mg QD
[14] = Part B, fed, 40 mg + ATV 400 mg QD
[15] = Part B, fed, 80 mg + ATV 400 mg QD

## C=C(C)[C@@H]1CC[C@]2(C(=O)O)CC[C@]3(C)[C@H](CC[C@@H]4[C@@]5(C)CC[C@H](OC(=O)CC(C)(C)C(=O)O)C(C)(C)[C@@H]5CC[C@]43C)[C@@H]12 [BVM, 3-o-(3’,3’-dimethylsuccinyl)betulinic acid, reference compound]
[1]
  Protein binding: > 99%

## C=C(C)[C@@H]1CC[C@]2(NCCN3CCS(=O)(=O)CC3)CC[C@]3(C)[C@H](CC[C@@H]4[C@@]5(C)CC=C(c6ccc(C(=O)O)cc6)C(C)(C)[C@@H]5CC[C@]43C)[C@@H]12 [GSK3532795]
[2]; Part A, 20–120 mg QD dose groups
  Decline in HIV-1 RNA: > 1 log10
[2]; Part A, 40–120 mg QD dose groups
  Plateau of decline in HIV-1 RNA: approximately 1.64 log10 copies/mL
[2]; Part A, 40–120 mg QD, consistently from approximately day 7
  Median decline (baseline to day 11) in HIV-1 RNA: > 1 log10 copies/mL
[2]; Part A, 40–120 mg QD, in the presence of baseline Gag polymorphisms (n = 15)
  Range of median of the maximum decline in HIV-1 RNA: −1.43 to −1.98 log10 copies/mL
[2]; Part A, across all GSK3532795 groups (5–120 mg QD)
  Median of the maximum change in HIV-1 RNA from baseline to study discharge on day 24: −0.50 to −1.70 log10 copies/mL
[2]; following 10 days of monotherapy in subtype B–infected subjects
  Median maximum decline in HIV-1 RNA: 1.70 log10 copies/mL
[3]; 10 days of 40 mg or 120 mg QD monotherapy, subtype C–infected subjects with ≥1 of 3 Gag polymorphisms at baseline
  Decline in HIV-1 RNA: > 1 log10
[3]; 40 mg QD
  Median of the maximum change from baseline in HIV-1 RNA: −1.35 log10 copies/mL
[3]; 40 mg QD, observed after day 8
  Median decline (baseline to day 11) in HIV-1 RNA: > 1 log10 copies/mL
[3]; 120 mg QD
  Median of the maximum change from baseline in HIV-1 RNA: −1.26 log10 copies/mL
[3]; 120 mg QD, observed after day 10
  Median decline (baseline to day 11) in HIV-1 RNA: > 1 log10 copies/mL
[4]
  Tmax: 3 h
  half-life: 30 to 35 h
[4]; 5 mg
  AUC: 2720 ng·h/mL
  Cmax: 171 ng/mL
  Tmax: 3 h
  concentration at 24 h: 81.6 ng/mL
  half-life: 32.7 h
[4]; 10 mg
  AUC: 5170 ng·h/mL
  Cmax: 337 ng/mL
  Tmax: 3 h
  concentration at 24 h: 139 ng/mL
  half-life: 33.1 h
[4]; 20 mg
  AUC: 11800 ng·h/mL
  Cmax: 705 ng/mL
  Tmax: 4 h
  concentration at 24 h: 326 ng/mL
  half-life: 29.7 h
[4]; 40 mg
  AUC: 23000 ng·h/mL
  Cmax: 1480 ng/mL
  Tmax: 3 h
  concentration at 24 h: 713 ng/mL
  half-life: 33.8 h
[4]; 80 mg
  AUC: 39300 ng·h/mL
  Cmax: 2470 ng/mL
  Tmax: 3 h
  concentration at 24 h: 1150 ng/mL
  half-life: 30 h
[4]; 120 mg
  AUC: 44200 ng·h/mL
  Cmax: 2810 ng/mL
  Tmax: 2.5 h
  concentration at 24 h: 1290 ng/mL
  half-life: 34.9 h
[5]; GSK3532795 + ATV alone in the fed state
  Increase in exposures compared with the same dose given as monotherapy fasted: up to 50%
[5]; Part B, 40 mg + ATV alone
  AUC increase compared with the same dose given as monotherapy: approximately 40%
[5]; Part B, 80 mg + ATV alone
  AUC increase compared with the same dose given as monotherapy: ~50%
[5]; Part B, GSK3532795 40 mg
  Exposures higher with ATV/RTV relative to administration with ATV alone: ~ 10%
[5]; Part B, coadministered with ATV alone, fed
  Increase in exposures between 40 mg and 80 mg: ~ 2 fold
[5]; Part B, with ATV ± RTV in the fed state
  Tmax delay: 1 to 2 h
[5]; [13]
  AUC: 34200 ng·h/mL
  concentration at 24 h: 1160 ng/mL
  Cmax: 1850 ng/mL
  Tmax: 5 h
[5]; [14]
  AUC: 31400 ng·h/mL
  concentration at 24 h: 1100 ng/mL
  Cmax: 1670 ng/mL
  Tmax: 4.5 h
[5]; [15]
  AUC: 59900 ng·h/mL
  concentration at 24 h: 2010 ng/mL
  Cmax: 3160 ng/mL
  Tmax: 4.5 h
[6]; Part C, monotherapy, less than dose-proportional
  Increase in Cmax and AUCtau between 40 mg and 120 mg: ~ 2 fold
[6]; 40 mg
  AUC: 25600 ng·h/mL
  Cmax: 1560 ng/mL
  Tmax: 3 h
[6]; 120 mg
  AUC: 54000 ng·h/mL
  Cmax: 3380 ng/mL
  Tmax: 3 h
[7]; 5 mg QD (n=8)
  Any AE: 5 (62.5) n (%)
  Deaths: 0 n (%)
  Discontinuations due to AE(s): 0 n (%)
  Grade 3–4 related AEs: 0 n (%)
  Laboratory abnormalities (grade 3–4): 0 n (%)
  Serious AEs: 0 n (%)
[7]; 10 mg QD (n=8)
  Any AE: 4 (50.0) n (%)
  Deaths: 0 n (%)
  Discontinuations due to AE(s): 0 n (%)
  Grade 3–4 related AEs: 0 n (%)
  Laboratory abnormalities (grade 3–4): 0 n (%)
  Serious AEs: 0 n (%)
[7]; 20 mg QD (n=8)
  Any AE: 4 (50.0) n (%)
  Deaths: 0 n (%)
  Discontinuations due to AE(s): 0 n (%)
  Grade 3–4 related AEs: 0 n (%)
  Laboratory abnormalities (grade 3–4): 0 n (%)
  Serious AEs: 0 n (%)
[7]; 40 mg QD (n=16)
  Any AE: 8 (50.0) n (%)
  Deaths: 0 n (%)
  Discontinuations due to AE(s): 0 n (%)
  Grade 3–4 related AEs: 0 n (%)
  Laboratory abnormalities (grade 3–4): 0 n (%)
  Serious AEs: 0 n (%)
[7]; 80 mg QD (n=8)
  Any AE: 7 (87.5) n (%)
  Deaths: 0 n (%)
  Discontinuations due to AE(s): 0 n (%)
  Grade 3–4 related AEs: 0 n (%)
  Laboratory abnormalities (grade 3–4): 0 n (%)
  Serious AEs: 0 n (%)
[7]; 120 mg QD (n=15)
  Any AE: 10 (66.6) n (%)
  Deaths: 0 n (%)
  Discontinuations due to AE(s): 0 n (%)
  Grade 3–4 related AEs: 0 n (%)
  Serious AEs: 0 n (%)
[7]; 120 mg QD (n=15), grade 3 transient neutropenia reported as related to GSK3532795
  Laboratory abnormalities (grade 3–4): 1 (6.7)^c n (%)
[7]; during GSK3532795 monotherapy
  Cases of hyperbilirubinemia: no cases
[8]; Emax model
  Predicted maximum decline in HIV-1 RNA from baseline: approximately 1.7 log10 copies/mL
[8]; steady-state C24 vs maximum change in HIV-1 RNA
  C24 at which apparent response plateau was achieved: ≥ 500 ng/mL
[9]
  solubility: < 1 µg/mL
[10]
  Half-life (T1/2): approximately 35 hours
[1]
  Human serum binding: 86%
[11]
  EC50 shift in the presence of serum: 5.4 fold
[11]; in vitro studies
  Effect when combined with other antiretrovirals, including integrase inhibitors: additive
[12]
  Binding to HIV-1 Gag: binds reversibly to HIV-1 Gag with greater affinity than BVM
